# Screening results (PubChem BioAssay)
# ABCB6 inh MLPCN = inhibitors of human ABC transporter ABCB6; Q9NP58; K562-ABCB6 porphyrin accumulation, flow cytometry, 1 h; stronger effect = lower value; fluorescence ratio to DMSO, % at 10 µM; hit rate 0.19% among 360,000; AID 602162;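 active means fluorescence ratio to DMSO below 75%, the collection mean minus 3 SD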;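 further: signal is porphyrin accumulated inside mitochondria; 100% equals median channel fluorescence of DMSO control wells; lower ratio means ABCB6 inhibition with less porphyrin fluorescence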
# SENP1 FRET inh = SENP1 (human) catalytic domain inhibition; Q9P0U3; recombinant SENP1 catalytic domain, CyPet-SUMO1-YPet FRET cleavage; inhibition, % at 10 µM; hit rate 0.21% among 360,000;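 active means inhibition at least 30% at 10 µM, raw YFP signal under a set limit, fluorescence ratio 0.5 to 1.5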;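 further: 0% = enzyme with DMSO and 100% = no enzyme wells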
# Target sequence (Q9P0U3 419-644 limits assumed): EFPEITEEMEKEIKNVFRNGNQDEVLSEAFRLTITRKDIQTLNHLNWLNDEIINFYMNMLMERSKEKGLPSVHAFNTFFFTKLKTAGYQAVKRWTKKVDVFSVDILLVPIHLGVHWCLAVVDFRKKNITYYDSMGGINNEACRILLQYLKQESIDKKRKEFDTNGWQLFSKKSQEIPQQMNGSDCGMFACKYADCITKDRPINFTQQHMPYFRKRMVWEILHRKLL
#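 system = hSENP1 catalytic domain, recombinant | reagent = SFCypet-SUMO1-SFYpet substrate at 25 nM | doses = one dose per compound, 10 µM, 0.5% DMSO | incubation = enzyme reaction for 50 min at room temperature, dark | measured by = FRET, CFP and YFP emission | controls = no-enzyme low, enzyme-DMSO high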
# FAS-TE inh = blocks the thioesterase domain of human fatty acid synthase. inhibition, % at 15 µM. P49327. recombinant FAS-TE, OMFH fluorogenic substrate, fluorescence endpoint. hit rate 0.67% among 360,000. AID 602261;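 active means compounds whose normalised, plate-corrected inhibition of enzyme fluorescence in the single-dose primary screen is 50% or more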;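 further: 0% = DMSO with enzyme and 100% = substrate without enzyme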
# hiPSC survival = enhancers of human iPSC single-cell survival; hiPSC single-cell survival, ATPlite luminescence; 100% = ROCK inhibitor wells, 0% = DMSO; survival enhancement, % at 20 µM; hit rate 0.044% among 360,000; AID 602274; in the data active means survival enhancement above about 18%;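 further: cells exposed to compounds for 16 hours before the ATP read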
# FAS-TE inh conf = FAS thioesterase (human) inhibition, confirmation. shares compounds with FAS-TE inh. recombinant FAS-TE, OMFH fluorogenic substrate, fluorescence. inhibition, % at 15 µM. hit rate 45% among 2,300;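 active means compounds inhibiting the enzyme by at least 50% at 15 µM in any one of the replicates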;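 further: 0% = enzyme with DMSO only and 100% = wells lacking enzyme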
# Starred values were filed as active, the others as inactive; · = no result shown. A selection: hits, their analogues and other compounds. The true share with any hit is near 1.1%.
SMILES,ABCB6 inh MLPCN,SENP1 FRET inh,FAS-TE inh,hiPSC survival,FAS-TE inh conf
O=C(CN(C(=O)c1ccccc1Cl)C1CCCCC1)Nc1ccc(Cl)c([N+](=O)[O-])c1,90,-19,62*,2,14
CCCC1NC(=O)c2cc3ccccc3cc2-n2c1nc1cc(Cl)ccc1c2=O (stereo not drawn),101,-3,73*,0,35
O=C(NCCc1cnc[nH]1)c1ccc(-c2ccccc2)cc1,107,2,-9,0,·
CC(NC(=O)COC(=O)c1cc([N+](=O)[O-])ccc1N1CCOCC1)c1ccccc1 (stereo not drawn),104,1,73*,0,85*
COc1ccc(C(C(=O)NC2CCCC2)N(C(=O)c2snc(-c3ccc(F)cc3)c2N)c2ccc(F)cc2)cc1 (stereo not drawn),104,0,8,-3,·
CC(C)(C)SCCNC(=O)c1ccc(Cl)c([N+](=O)[O-])c1,90,1,53*,3,68*
C[C@@H]1CN([C@@H](C)CO)C(=O)CCCn2nncc2CO[C@H]1CN(C)Cc1ccccc1,102,-1,-5,2,·
Cc1cccc(N(C)c2ncnc3onc(-c4ccc(F)cc4)c23)c1C,92,0,11,6,·
COc1ccc(-c2nnc(SCC(=O)Nc3ncc(C(F)(F)F)cc3Cl)n2CC(C)C)cc1,99,0,79*,5,81*
O=C1OCCN1C(=O)[C@H]1[C@H](c2ccc(Cl)cc2)C(c2ccccc2)=NN1c1ccc(Br)cc1,100,-107,81*,0,39
CC(C)n1c(SCC(=O)N2CCN(C)CC2)nc2c1c(=O)n(C)c(=O)n2C,91,0,-7,-1,·
Cc1ccc(C)c(OCC(=O)NNC(=O)CCN2CCN(c3ccccc3)CC2)c1,98,3,-6,0,·
CCN1C(=O)[C@H]2[C@H]3CN=C(SCC(=O)c4ccccc4)N3[C@@](C)(C(=O)OC)[C@H]2C1=O,98,-1,-9,2,·
O=C1c2cc(Cl)ccc2OC2(CCNCC2)C12CC(c1ccc(Cl)cc1)=NO2 (stereo not drawn),98,-1,-28,-2,·
Cc1ccccc1NC(=O)CSc1nc(N)c(C#N)cc1C#N,103,-27,-2,-1,·
Cc1cccn2c(=O)c(/C=C(\C#N)C(=O)NCc3ccco3)c(N3CCCCCC3)nc12,99,-127,53*,-1,48
N#CCSc1nc2c(sc(=S)n2Cc2ccco2)c(=O)n1-c1ccc(F)cc1,86,-2,58*,-2,17
O=C(Cn1cc(COc2ccc3ccccc3c2)nn1)NS(=O)(=O)c1cccc(OC(F)F)c1,95,0,0,-1,·
Cc1ccc(S(=O)(=O)N2CCN(C(=O)CC(C)n3nc(C)c(Cl)c3C)CC2)cc1C (stereo not drawn),95,3,4,0,·
CC(C)C[C@@]12C(=O)N(c3cccc(Br)c3)C(=O)N1[C@H](c1ccc(Cl)cc1)[C@@H]1C(=O)N(C3CCCCC3)C(=O)[C@@H]12,97,3,92*,-3,19
CCOC(=O)c1cc(-c2ccccc2)sc1NC(=O)CCN1C(=O)c2ccccc2C1=O,89,-3,20,1,·
CC1CCN(C(=O)c2[nH]cnc2C(=O)Nc2ccc(Cl)cc2)CC1,96,3,54*,-1,49
O=C1C=CC(c2c[nH]c3ccccc23)CC1 (stereo not drawn),97,-3,-9,-1,·
COc1ccc(C(C(=O)NC2CCCC2)N(Cc2cccnc2)C(=O)c2snc(C(N)=O)c2N)cc1OC (stereo not drawn),92,2,-2,0,·
Cc1cc(C)c(NC(=O)CN(C)C(=O)CNC(=O)c2cccs2)c(C)c1,96,2,-5,0,·
CCc1nnc(NC(=O)CN2CCN(Cc3ccccc3Cl)CC2)s1,96,0,-4,0,·
CCN1C(=O)[C@H]2[C@@H](c3ccc(-c4ccc(OC)cc4)c(OC)c3)N3CCCC[C@@]3(C(=O)OC)[C@H]2C1=O,102,0,70*,0,22
O=C(Cn1nc2ccccc2n1)N/N=C/c1cc([N+](=O)[O-])ccc1O,99,-13,57*,-3,75*
